The values that follow come from ChEMBL document CHEMBL1124801, “Novel 3-hydroxy-2(1H)-pyridinones. Synthesis, iron(III)-chelating properties, and biological activity” (J Med Chem, 1990).

Holding throughout (type): physicochemical
Series [1] is described as follows: Distribution coefficient and iron(III) complex was measured at an aqueous phase buffered at pH 7.4 and octanol. The note with it: octanol/water. The procedure, abridged: (§1)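 Spectrophotometric partition: ligands at about 0.1 mM in 20 mM Tris-HCl pH 7.4 shaken overnight with octan-1-ol at 25 °C. Octanol volume chosen to lower aqueous absorbance by 30–70%; three preparations used. Aqueous spectra read at 250–350 nm for free ligands and 350–600 for iron(III) complexes, the complexes formed with over 10-fold ligand excess over iron(III).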

Series [2] in a line: Distribution coefficient was measured at an aqueous phase buffered at pH 7.4 and octanol. The note with it: octanol/water. The procedure, abridged:
as §1

A short description of series [3]: pKa values was measured by spectrophotometric method.
A short description of series [4]: pKa values were measured by spectrophotometric method.

Consider `CC(C)NC(=O)Cn1cccc(O)c1=O`, for which the Distribution coefficient in series [1] is 0.11; in series [2] it was 0.46.

For `CCCNC(=O)Cn1cccc(O)c1=O`, the Distribution coefficient came to 0.35 in series [1] and 0.57 in series [2]. The same compound returned a pKa in series [3] of 8.75.

Take `CCn1cccc(O)c1=O`: the Distribution coefficient in series [1] turned out to be 1.67; in series [2], 1.57. For the same compound, in series [4], the pKa amounted to 8.99.

With `CNC(=O)Cn1cccc(O)c1=O`, the Distribution coefficient is 0.001 in series [1] and 0.07 in series [2].

Consider `CCNC(=O)Cn1cccc(O)c1=O`, for which the Distribution coefficient in series [1] is recorded as 0.035; in series [2], 0.18.

On to `CCCCNC(=O)Cn1cccc(O)c1=O`, for which the figures for the Distribution coefficient in series [1] and in series [2] were 3.74 and 2.12, respectively.

`O=C(Cn1cccc(O)c1=O)NCCN(CCNC(=O)Cn1cccc(O)c1=O)CCNC(=O)Cn1cccc(O)c1=O`: the Distribution coefficient in series [1] was determined as 0.008; in series [2], 0.025. In series [3], this compound registered a pKa of 8.7.

Consider `CCCCn1cccc(O)c1=O`, for which the figures for the Distribution coefficient in series [1] and in series [2] were over 1000 and 16, respectively.

Regarding `CC(C)n1cccc(O)c1=O`, the Distribution coefficient was 234 in series [1] and 6.17 in series [2].

In the case of `CCCn1cccc(O)c1=O`, the Distribution coefficient in series [1] amounted to 24.6; in series [2], 4.92.

Consider `Cn1cccc(O)c1=O`, for which the Distribution coefficient in series [1] came out at 0.12; in series [2] it was 0.6.

For `CC(=O)N(O)CCCCCNC(=O)CCC(=O)N(O)CCCCCNC(=O)CCC(=O)N(O)CCCCCN` [DEFEROXAMINE], the Distribution coefficient in series [1] is 0.03; in series [2] it was 0.07.

The pKa is the pH at which an ionisable group is half protonated.
